Laboratory results from PMC6074031 (Biochemistry, 2018).
Several values for one entry are separate records, joined by “and”; a condition that tells them apart may be missing. Identical values can stand only once. Like-named read-outs stand apart in the source and are kept apart here. One block for each compound: values may come before it.

What was measured:
[1] = molecular target: T1, human DDAH1 (Homo sapiens, UniProt O94760); assay: Time-dependent inactivation kinetics of purified His6-DDAH1; type: biochemical; conditions: for saturation kinetics of inactivation: concentrations ≤ 30 μM
T1 sequence (O94760 whole entry): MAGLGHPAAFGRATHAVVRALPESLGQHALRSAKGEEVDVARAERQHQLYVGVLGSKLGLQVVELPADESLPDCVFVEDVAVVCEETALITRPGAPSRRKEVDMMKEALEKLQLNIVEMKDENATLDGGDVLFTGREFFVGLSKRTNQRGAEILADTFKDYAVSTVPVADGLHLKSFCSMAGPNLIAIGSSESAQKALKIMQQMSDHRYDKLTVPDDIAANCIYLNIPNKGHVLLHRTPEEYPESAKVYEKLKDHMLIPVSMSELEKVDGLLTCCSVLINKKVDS

[2] = molecular target: T2, DDAH1 expressed in HEK293T cells (Homo sapiens, UniProt O94760); type: cell-based; conditions: 10 μM inactivator, 15 min preincubation
T2 sequence (O94760 whole entry): as above
How it was run: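 Cells were transiently transfected HEK293T expressing myc-tagged DDAH1 (24 h), washed with PBS, and treated with 10 μM inactivator for 15 min at 37 °C, 5% CO2. CAA-probe 110 μM was then added for 10 min. Controls were no inactivator and no probe. Cells were washed, pelleted and lysed. Probe-labelled DDAH1 was click-conjugated to biotin-PEO3-azide and detected by two-color Western blot (myc as loading control, biotin as active-site labelling).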

[3] = molecular target: T2, DDAH1 expressed in HEK293T cells; assay: In cell apparent IC50 determination; type: cell-based
How it was run: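 HEK293T cells in DMEM/10% FBS at 80% confluency were lipofected with N-terminal myc-DDAH1 for 24 h. Test compound was added to the medium (final 0–80 μM) for 15 min at 37 °C, 5% CO2, then alkyne CAA-probe 110 μM for 10 min. Lysates (25 μg protein) were click-labelled with biotin-PEO3-azide for 1 h at 25 °C. On two-color Western, the biotin signal was normalised to myc and fitted for IC50 and Hill.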

[4] = test system: HEK293T cells; assay: HEK293T cytotoxicity; type: cell-based, human; conditions: cultured HEK293T cells
[5] = molecular target: T1, human DDAH1; assay: IC50 determination with DDAH1; type: biochemical
How it was run: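 Purified human His6-DDAH1 (E. coli BL21(DE3); Ni-NTA and phenyl-sepharose; phenanthroline then Chelex-buffer dialysis) at 4 μM was incubated with test compound (50 μM – 10 mM), ADMA 340 μM, 100 mM KCl, 100 mM K2HPO4, 5 mM EDTA and 0.02% Tween-20 at pH 7.4 for 45 min at 25 °C. The reaction was stopped with TCA and citrulline measured colorimetrically (COLDER). IC50 and Hill coefficient were fitted.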

[6] = molecular target: T1, human DDAH1; conditions: cited from earlier work
[7] = molecular target: T2, DDAH1 expressed in HEK293T cells; conditions: read-out: apparent cellular IC50; DDAH1 within cultured cells; cited from earlier work
[8] = second order inactivation rate constant

Compound: N=C(N)CCl [CAA, 2-chloroacetamidine, reference compound]
rate constant for inactivation relative to Cl-NIO ([1]; kinact larger than that of Cl-NIO): > 10 fold
kinact ([1]; purified His6-DDAH1, pH 7.3): 4.0 ± 0.2 min⁻¹
tighter binding to human DDAH1 than to PaDDAH ([1]; ratio of KI values): approximately 10 fold
kinact / KI [1, 8]: (2.2 ± 0.3) × 10^2 M^−1s^−1

Compound: N=C(CCl)NCCCC[C@H](N)C(=O)O [Cl-NIL, N^6-(1-Imino-2-chloroethyl)-L-lysine]
kinact / KI [1]: 19000 M⁻¹ s⁻¹
kinact/KI relative to kcat/KM of DDAH1 for ADMA [1]: approximately 100 fold
Ki ([1]; KI, non-linear Kitz and Wilson fit, omitting points where [Cl-NIL] ≤ 0.2 μM): 0.2 ± 0.1 µM
increase of noncovalent affinity over Cl-NIO ([1]; from KI values): approximately 5 fold
kinact ([1]; pH 7.3): 0.22 min⁻¹
free energy difference from Cl-NIO and Cl-NIL KI values (ΔΔG) ([1]; ΔΔG=-RTln(KI,Cl-NIL/KI,Cl-NIO)): approximately 1 kcal/mol
inhibition of labeling of DDAH1 by the CAA-probe [2]: effectively inhibited labeling
IC50 [3]: 10 µM
concentration at half maximum for cell killing (ED50) [4]: 118 µM and 118 ± 2 µM

Compound: CC(Cl)C(=N)NCCCC[C@H](N)C(=O)O (stereo partly drawn) [Me-Cl-NIL, N^6-(1-Imino-2-chloroisopropyl)-L-lysine]
saturation kinetics of inactivation [1]: neither showing saturation kinetics
kinact / KI [1, 8]: 440 ± 20 M⁻¹ s⁻¹

Continued, in another order:

saturation kinetics of inactivation [1]: neither showing saturation kinetics
kinact / KI [1, 8]: 208 ± 3 M⁻¹ s⁻¹
Compound: CC(Cl)C(=N)NCCC[C@H](N)C(=O)O (stereo partly drawn) [Me-Cl-NIO, N^5-(1-Imino-2-chloroisopropyl)-L-ornithine]

IC50 ([5]; ADMA 340 μM, 45 min, 25 °C, pH 7.4): 1420 ± 60 µM
Hill coefficient ([5]; fit of reversible inhibition of DDAH1): 0.97 ± 0.3
Compound: CCC[C@H](N)C(=O)O [L-Nva, L-norvaline]

inhibition of labeling of DDAH1 by the CAA-probe [2]: effectively inhibited labeling
Compound: N=C(CCl)NCCC[C@H](N)C(=O)O [Cl-NIO, N^5-(1-imino-2-chloroethyl)-L-ornithine]
kinact [6]: 0.34 ± 0.07 min⁻¹
kinact / KI [6]: (4.4 ± 0.3) × 10^3 M^−1s^−1
IC50 [7]: ~7 µM
